Laboratory results reported in publication PMC3207488 (Bioorganic & medicinal chemistry, 2011).
Like-named read-outs stand apart in the source and are kept apart here.

How the values were obtained:
[1] = test system: TNF-α-induced NFκB activity; assay: NFκB luciferase assay; format: cell-based, human; settings: for inhibition at 50 µM: HEK293, read-out: NFκB % inhib.; for NFκB % inhib.: 50 μM
In short: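 HEK293 line carrying a chromosomally integrated luciferase reporter driven by the NFκB response element. Cells incubated 6 h with TNFα plus test compound, then luciferase activity read. Inhibition expressed as % relative to TNFα-treated control. IC50 from dose-response of five serial dilutions, mean of two experiments.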

aromatase (CYP19) = target: T1, aromatase (CYP19) (Homo sapiens, UniProt P11511); assay: Aromatase assay; format: biochemical; settings: for inhibition at 50 µM: read-out: Aromatase % inhib., 50 μM; for inhibition at 50 µM / Aromatase % inhib.: vs vehicle-treated controls; for Aromatase % inhib.: 50 μM
T1 sequence (P11511 1-503): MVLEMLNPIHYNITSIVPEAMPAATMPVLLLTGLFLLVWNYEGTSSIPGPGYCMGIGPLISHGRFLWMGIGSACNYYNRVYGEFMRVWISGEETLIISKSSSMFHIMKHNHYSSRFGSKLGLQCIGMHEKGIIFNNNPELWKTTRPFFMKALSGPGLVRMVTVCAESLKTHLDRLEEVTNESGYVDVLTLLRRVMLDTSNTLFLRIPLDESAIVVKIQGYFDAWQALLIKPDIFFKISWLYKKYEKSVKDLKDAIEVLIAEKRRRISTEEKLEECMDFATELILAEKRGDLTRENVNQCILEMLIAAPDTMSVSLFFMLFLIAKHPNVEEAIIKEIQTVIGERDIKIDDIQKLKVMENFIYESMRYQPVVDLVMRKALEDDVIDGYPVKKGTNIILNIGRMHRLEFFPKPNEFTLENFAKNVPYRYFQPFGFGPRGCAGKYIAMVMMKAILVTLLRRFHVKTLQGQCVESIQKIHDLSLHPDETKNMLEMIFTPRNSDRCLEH

RAW 264.7 cells = assay: Cell survival in the nitrite assay; format: cell-based, murine; settings: for viability at 50 µM: Mus musculus, RAW264.7, 20 h, read-out: Nitrite assay % surv.; for Nitrite assay % surv.: 50 μM, RAW 264.7 cells
In short: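 RAW 264.7 cells held 24 h at 37°C, 5% CO2, then given serially diluted test compound for 15 min. LPS (1 μg/mL) or no LPS added for a further 20 h. Viability assessed by SRB protein staining under the same conditions as the nitrite assay, as % survival versus vehicle-treated controls.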

[2] = test system: quinone reductase 1 (QR1); assay: QR1 induction in cell culture; format: cell-based, murine; settings: 50 μM; Hepa 1c1c7 cells
In short: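 Hepa 1c1c7 murine hepatoma cells. QR1 measured by NADPH-dependent, menadiol-mediated reduction of MTT to blue formazan, with protein determined by crystal violet staining of identical plates. Specific activity given as nmol formazan/mg protein/min. IR is the ratio of treated to DMSO-control specific activity. CD (concentration doubling activity) derived by dose-response for IR >2.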

[3] = test system: Hepa 1c1c7 murine hepatoma cells; assay: Cell survival in the QR1 assay; format: cell-based; settings: for viability at 50 µM: Mus musculus, Hepa-1c1c7, read-out: QR1 % surv.; for QR1 % surv.: 50 μM, cell survival in comparison with vehicle-treated controls
[4] = test system: Human embryonic kidney cells 293; assay: Cell survival in the NFκB assay; format: cell-based; settings: for viability at 50 µM: Homo sapiens, HEK293, 6 h, read-out: NFκB % surv.; for NFκB % surv.: 50 μM, 293 cells
MCF7 breast cancer cells = assay: SRB assay: MCF7 cell proliferation; format: cell-based; settings: for viability at 50 µM: Homo sapiens, MCF7, 72 h, read-out: SRB assay % surv.; for SRB assay % surv.: MCF7 cells, 72 h
In short: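 MCF7 cells (1 × 10^4 per well) plated with test compound, 72 h at 37°C, 5% CO2. Fixed in 10% TCA for 30 min, stained with 0.4% SRB in 1% acetic acid for 30 min, then washed with 1% acetic acid. Bound dye dissolved in 10 mM Tris (pH 10.0) and A515 read. Survival given as % of vehicle-treated controls.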

[5] = test system: various human cancer cell lines; settings: natural callophycin A; cited from earlier work
[6] = test system: nitric oxide (NO) production in LPS-stimulated RAW 264.7 murine macrophage cells; assay: Nitrite assay: NO production in LPS-stimulated RAW 264.7 cells; format: cell-based

Molecule O=C(O)[C@H]1Cc2c([nH]c3ccccc23)CN1 [Compound 1b, 1,2,3,4-tetrahydro-β-carboline-3-carboxylic acid] has an inhibition at 50 µM ([1]; Homo sapiens) of -72.5%.
With C=CCOC(=O)N1Cc2[nH]c3ccccc3c2C[C@H]1C(=O)OC [Compound 3a, (S)-2-Allyl 3-methyl 3,4-dihydro-1H-pyrido[3,4-b]indole-2,3(9H)-dicarboxylate] the inhibition at 50 µM (aromatase (CYP19)) was > 50%.
With COC(=O)[C@@H]1Cc2c([nH]c3ccccc23)CN1C(=O)OCC(C)C [Compound 3b, (S)-2-Isobutyl 3-methyl 3,4-dihydro-1H-pyrido[3,4-b]indole-2,3(9H)-dicarboxylate] the viability at 50 µM (RAW 264.7 cells) was 105%, the “QR1 IR (induction ratio)” value [2] was 1.7 and the viability at 50 µM [3] was 88.3%. It also gave a viability at 50 µM [4] of 95.6%, a viability at 50 µM (MCF7 breast cancer cells) of 76.7% and an IC50 (aromatase (CYP19)) of 64.5 µM. The inhibition at 50 µM (aromatase (CYP19)) was 41.5%, the inhibition at 50 µM ([1]; Homo sapiens) was 59.8% and the IC50 ([1]; Homo sapiens, HEK293, read-out: NFκB IC50) was 16.2 µM.
With COC(=O)[C@@H]1Cc2c([nH]c3ccccc23)CN1C(=O)NC(C)C [Compound 6b, (S)-Methyl 2-(isopropylcarbamoyl)-2,3,4,9-tetrahydro-1H-pyrido[3,4-b]indole-3-carboxylate] the inhibition at 50 µM (aromatase (CYP19)) was > 50%.
With CC(C)COC(=O)N1Cc2[nH]c3ccccc3c2C[C@H]1C(=O)O [Compound 7b, (S)-2-(Isobutoxycarbonyl)-2,3,4,9-tetrahydro-1H-pyrido[3,4-b]indole-3-carboxylic acid] the viability at 50 µM (RAW 264.7 cells) was 137%, the “QR1 IR (induction ratio)” value [2] was 1.8 and the viability at 50 µM [3] was 94.2%. It also gave a viability at 50 µM [4] of 138%, a viability at 50 µM (MCF7 breast cancer cells) of 105% and an IC50 (aromatase (CYP19)) of 72 µM. The inhibition at 50 µM (aromatase (CYP19)) was 40% and the inhibition at 50 µM ([1]; Homo sapiens) was 42.6%.
In the case of O=C(O)[C@@H]1Cc2c([nH]c3ccccc23)CN1Cc1ccc(O)cc1 [Compound 12a, (S)-Callophycin A], the inhibition at 50 µM (aromatase (CYP19)) is reported as > 50%.
For O=C(O)C1Cc2c([nH]c3ccccc23)CN1Cc1ccc(O)cc1 (stereo not shown) [callophycin A, Callophycin A], the antiproliferative effects [5] is given as “low micromolar concentrations” and the “inhibition of MCF7 cell proliferation (in words)” value (MCF7 breast cancer cells; 50 μM) is given as “didn’t show the inhibitory activity”.
With “(R)-2-(Isobutoxycarbonyl)-2,3,4,9-tetrahydro-1H-pyrido[3,4-b]indole-3-carboxylic acid [Compound 7d]” the “Nitrite assay % surv.” value (RAW 264.7 cells) was 134.4%, the “QR1 IR (induction ratio)” value [2] was 1.5 and the QR1 % surv. [3] was 87.5%. For the same molecule, the “Nitrite assay % inhib.” value ([6]; 50 μM) was 1.5%, the NFκB % surv. [4] was 264.3% and the “SRB assay % surv.” value (MCF7 breast cancer cells; 50 μM) was 97.4%. It also gave an Aromatase % inhib. (aromatase (CYP19)) of 36.3% and an NFκB % inhib. ([1]; TNFα-treated 293 cells) of 46.1%.
With “(R)-2-Isobutyl 3-methyl 3,4-dihydro-1H-pyrido[3,4-b]indole-2,3(9H)-dicarboxylate [Compound 3d]” the “Nitrite assay % surv.” value (RAW 264.7 cells) was 92.6%, the “QR1 IR (induction ratio)” value [2] was 1.1 and the QR1 % surv. [3] was 78.8%. For the same molecule, the IC50 ([6]; read-out: Nitrite assay IC50) was 2.8 µM, the NFκB % surv. [4] was 112.3% and the “SRB assay % surv.” value (MCF7 breast cancer cells; 50 μM) was 72.0%. The Aromatase % inhib. (aromatase (CYP19)) was 31.7%, the NFκB % inhib. ([1]; TNFα-treated 293 cells) was 91.6% and the IC50 ([1]; read-out: NFκB IC50, TNFα-treated 293 cells) was 4.8 µM.
